Measured values from ChEMBL document CHEMBL1150274 (Bioorg Med Chem, 2008).
Active and inactive are the calls of the source. The rule behind the calls is not given here.

How the values were obtained:
[1] = target: T1, Mu-type opioid receptor (Homo sapiens, UniProt P35372); assay: Displacement of [3H]DAMGO from human mu opioid receptor expressed in CHO cells; assay type: cell-based
[2] = target: Delta-type opioid receptor (Homo sapiens, UniProt P41143); assay: Displacement of [3H]naltrindole from human delta opioid receptor expressed in CHO cells; assay type: cell-based
Delta-type opioid receptor, sequence (P41143 whole entry): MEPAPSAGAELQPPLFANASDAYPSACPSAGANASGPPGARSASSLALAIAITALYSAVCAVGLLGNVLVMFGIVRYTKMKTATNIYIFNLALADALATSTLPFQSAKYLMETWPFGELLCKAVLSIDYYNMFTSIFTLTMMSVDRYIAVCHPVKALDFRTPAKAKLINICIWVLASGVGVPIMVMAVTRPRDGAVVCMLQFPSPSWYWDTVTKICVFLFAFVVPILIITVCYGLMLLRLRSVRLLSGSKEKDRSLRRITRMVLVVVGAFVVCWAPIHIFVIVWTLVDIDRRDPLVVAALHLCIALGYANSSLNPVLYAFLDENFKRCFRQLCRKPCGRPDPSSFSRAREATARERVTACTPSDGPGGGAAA

[3] = target: T2, Kappa-type opioid receptor (Homo sapiens, UniProt P41145); assay: Displacement of [3H]U69,593 from human kappa opioid receptor expressed in CHO cells; assay type: cell-based
T2 sequence (P41145 whole entry): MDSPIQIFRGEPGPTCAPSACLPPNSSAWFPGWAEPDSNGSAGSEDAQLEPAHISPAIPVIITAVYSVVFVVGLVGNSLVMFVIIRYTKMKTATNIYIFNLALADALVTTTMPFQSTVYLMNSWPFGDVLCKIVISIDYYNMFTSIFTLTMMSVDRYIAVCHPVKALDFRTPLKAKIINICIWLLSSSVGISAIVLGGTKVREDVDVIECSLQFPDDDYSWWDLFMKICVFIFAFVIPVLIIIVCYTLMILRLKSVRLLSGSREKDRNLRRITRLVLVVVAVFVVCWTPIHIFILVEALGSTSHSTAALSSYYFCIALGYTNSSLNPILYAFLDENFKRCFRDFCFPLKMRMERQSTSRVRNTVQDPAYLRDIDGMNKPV

[4] = target: T2, Kappa-type opioid receptor; assay: Activity at human kappa opioid receptor expressed in CHO cells assessed as stimulation of [35S]GTPgammaS binding relative to basal level; assay type: functional, cell-based
Outline: (§1)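 Twelve compound concentrations were incubated with CHO membranes (κ 15 μg, μ 7.5 μg) and 0.080 nM [35S]GTPγS for 60 min at 30°C. Nonspecific binding was defined with 10 μM GTPγS. Samples were filtered and counted. Emax was taken with basal set at 0%, with EC50. Mean ± SEM, ≥3 experiments in triplicate.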

[5] = target: T2, Kappa-type opioid receptor; assay: Antagonist activity at human kappa opioid receptor expressed in CHO cells assessed as inhibition of U50,488-stimulated [35S]GTPgammaS binding; assay type: functional, cell-based
Outline: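 κ-receptor CHO membranes were incubated with compound in the presence of 100 nM U50,488 in a [35S]GTPγS binding assay.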

[6] = target: T1, Mu-type opioid receptor; assay: Antagonist activity at human mu opioid receptor expressed in CHO cells assessed as inhibition of DAMGO-stimulated [35S]GTPgammaS binding; assay type: functional, cell-based
[7] = target: T1, Mu-type opioid receptor; assay: Activity at human mu opioid receptor expressed in CHO cells assessed as stimulation of [35S]GTPgammaS binding relative to basal level; assay type: functional, cell-based; outline: as §1
[8] = target: T2, Kappa-type opioid receptor; assay: Activity at human kappa opioid receptor expressed in CHO cells assessed as stimulation of [35S]GTPgammaS binding; assay type: functional, cell-based; outline: as §1

T1 sequence (P35372 whole entry): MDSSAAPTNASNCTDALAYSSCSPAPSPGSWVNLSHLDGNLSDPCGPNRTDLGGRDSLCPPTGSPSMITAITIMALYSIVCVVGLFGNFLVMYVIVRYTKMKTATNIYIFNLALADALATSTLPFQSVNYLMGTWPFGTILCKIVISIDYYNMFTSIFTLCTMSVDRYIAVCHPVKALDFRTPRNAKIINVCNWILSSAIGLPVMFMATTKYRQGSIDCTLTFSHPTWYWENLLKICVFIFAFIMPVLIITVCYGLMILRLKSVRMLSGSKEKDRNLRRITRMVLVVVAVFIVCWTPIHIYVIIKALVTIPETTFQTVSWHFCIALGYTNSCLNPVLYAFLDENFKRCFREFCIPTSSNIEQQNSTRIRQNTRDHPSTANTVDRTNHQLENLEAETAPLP

In the case of `C[C@H]1C2Cc3cc4ncnc(NCCc5ccc(-c6ccccc6)cc5)c4cc3[C@@]1(C)CCN2CC1CC1` (mixture of isomers), the Ki [1] is reported as 28 nM, the Ki [2] is reported as 410 nM and the Ki [3] is reported as 140 nM.
`C[C@H]1C2Cc3cc4ncnc(NCc5ccccc5)c4cc3[C@@]1(C)CCN2CC1CC1` (mixture of isomers) gave a Ki [1] of 88 nM, a Ki [2] of 1000 nM and a Ki [3] of 48 nM.
`C[C@H]1C2Cc3ccc4c(NCCc5ccc(-c6ccccc6)cc5)ncnc4c3[C@@]1(C)CCN2CC1CC1` (mixture of isomers) showed a Ki [1] of 6.9 nM, a Ki [2] of 52 nM and a Ki [3] of 8.6 nM.
`C[C@H]1C2Cc3ccc4c(N)ncnc4c3[C@@]1(C)CCN2CC1CC1` (mixture of isomers) was tested, and the Ki [1] was 0.55 nM, the Emax [4] was 6.3% and the IC50 [5] was 1300 nM. It also gave an Imax [5] of 75%, an IC50 [6] of 28 nM and an Imax [6] of 88%. It also gave a Ki [2] of 120 nM, a Ki [3] of 1 nM and an Emax [7] of 0.64%.
For `C[C@H]1C2Cc3cc4cc[nH]c(=O)c4cc3[C@@]1(C)CCN2CC1CC1` (mixture of isomers), the Ki [1] was 5.5 nM, the Emax [4] was 91% and the Activity [5] was “inactive”. The EC50 [8] was 60 nM, the IC50 [6] was 850 nM and the Imax [6] was 69%. It also gave a Ki [2] of 74 nM, a Ki [3] of 0.74 nM and an Emax [7] of 27%.
In the case of `C[C@H]1C2Cc3cc([N+](=O)[O-])c(O)cc3[C@@]1(C)CCN2CC1CC1` (mixture of isomers), the Ki [1] is reported as 3800 nM, the Ki [2] is reported as > 10000 nM and the Ki [3] is reported as 580 nM.
With `C[C@H]1C2Cc3ccc(C(N)=O)c([N+](=O)[O-])c3[C@@]1(C)CCN2CC1CC1` (mixture of isomers) the Ki [1] was 20 nM, the Ki [2] was 220 nM and the Ki [3] was 34 nM.
For `C[C@H]1C2Cc3cc([N+](=O)[O-])c(C(N)=O)cc3[C@@]1(C)CCN2CC1CC1` (mixture of isomers), the Ki [1] was 630 nM, the Ki [2] was 730 nM and the Ki [3] was 110 nM.
In the case of `C[C@H]1C2Cc3cc4ncnc(N)c4cc3[C@@]1(C)CCN2CC1CC1` (mixture of isomers), the Ki [1] is reported as 890 nM, the Ki [2] is reported as > 10000 nM and the Ki [3] is reported as 560 nM.
`C[C@H]1C2Cc3ccc(O)c([N+](=O)[O-])c3[C@@]1(C)CCN2CC1CC1` (mixture of isomers) was tested, and the Ki [1] was 32 nM, the Ki [2] was 1900 nM and the Ki [3] was 3.2 nM.
In the case of `C[C@H]1C2Cc3ccc4c(NCc5ccccc5)ncnc4c3[C@@]1(C)CCN2CC1CC1` (mixture of isomers), the Ki [1] is reported as 44 nM, the Ki [2] is reported as 1500 nM and the Ki [3] is reported as 240 nM.
In the case of `C[C@H]1C2Cc3ccc(C(N)=O)c(N)c3[C@@]1(C)CCN2CC1CC1` (mixture of isomers), the Ki [1] is reported as 0.55 nM, the Emax [4] is reported as 38% and the Activity [5] is reported as “inactive”. The EC50 [8] was 15 nM, the IC50 [6] was 31 nM and the Imax [6] was 93%. For the same compound, the Ki [2] was 35 nM, the Ki [3] was 0.7 nM and the Emax [7] was 4.6%.
